The values that follow come from ChEMBL document CHEMBL1131930, “Synthetic [5,5] trans-fused indane lactones as inhibitors of thrombin” (Bioorg Med Chem Lett, 1999).

Assay [1] is described as follows: Activated partial thromboplastin time (APTT) 2x control using human plasma. The assay is classed as functional. In short, it runs like this:
(§1)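 Human plasma clotting; test compound added with a preincubation step before APTT measurement. The value is the compound concentration required to double the activated partial thromboplastin time. Lines with no significant effect were tested up to 100 µM.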

In assay [2] the target is Serine protease 1 (Homo sapiens) (UniProt P07477). As to the kind of experiment: Inhibitory activity against protease trypsin was determined.
Sequence of Serine protease 1 (Homo sapiens) (P07477 whole entry): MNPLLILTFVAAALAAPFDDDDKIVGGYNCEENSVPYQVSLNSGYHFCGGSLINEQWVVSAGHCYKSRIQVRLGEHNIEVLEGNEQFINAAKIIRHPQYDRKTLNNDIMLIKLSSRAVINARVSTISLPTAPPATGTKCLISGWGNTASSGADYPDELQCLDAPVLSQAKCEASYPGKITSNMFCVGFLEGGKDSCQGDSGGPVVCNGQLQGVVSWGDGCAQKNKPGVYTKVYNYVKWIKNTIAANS
Assay [3] in a line: Selectivity was determined.
Assay [4] has as its target T1, Prothrombin (Homo sapiens, UniProt P00734).
Another assay is filed under the species Homo sapiens. Briefly: Activated partial thromboplastin time (APTT) 2x control using human plasma; NE=no significant effect at 100 uM. The assay is classed as functional, cell-free. In short, it runs like this: as §1
Assay [5] concerns the target T1, Prothrombin. As to the kind of experiment: Inhibitory activity against human thrombin was determined.

As to `N=C(N)CCCCC1C(=O)O[C@H]2Cc3ccc(-c4cccc(-c5ccccc5)c4)cc3[C@H]12` (some centres undefined), in assay [1], the APTT came out at 85 µM. Also, the K obs / 1 was determined as 110000 M⁻¹ s⁻¹ in assay [2] and 3.8e+06 M⁻¹ s⁻¹ at Prothrombin [4]. For the same compound, the Selectivity in assay [3] worked out at 35.
For `N=C(N)CCCCC1C(=O)O[C@H]2Cc3ccc(-c4ccccc4)cc3[C@H]12` (some centres undefined), the APTT in assay [1] is 60 µM. The K obs / 1 at Prothrombin [4] worked out at 490000 M⁻¹ s⁻¹.
Take `C/N=C(/N)CCCC[C@H]1C(=O)O[C@H]2Cc3ccc(-c4ccc(O)cc4)cc3[C@@H]21`: in the assay filed under Homo sapiens, the APTT entry is “No effect”.
The compound `CNC(=N)CCCC[C@H]1C(=O)O[C@H]2Cc3ccc(-c4ccc(O)cc4)cc3[C@@H]21` returned an IC50 against Prothrombin [5] of 1600 nM.
Take `N=C(N)CCCCC1C(=O)O[C@H]2Cc3ccccc3[C@H]12` (some centres undefined): the APTT in assay [1] worked out at 100 µM. The compound also had an IC50 at Prothrombin [5] of 77 nM. This compound had a K obs / 1 on Prothrombin [4] of 4200 M⁻¹ s⁻¹.
Turning to `N=C(N)CCCCC1C(=O)O[C@H]2Cc3ccc(-c4ccc(O)cc4)cc3[C@H]12` (some centres undefined), the APTT in assay [1] came out at 42 µM. The same compound had an IC50 against Prothrombin [5] of 9 nM. For the same compound, the K obs / 1 at Prothrombin [4] came out at 270000 M⁻¹ s⁻¹.
Turning to `COc1cccc(-c2ccc3c(c2)C[C@@H]2OC(=O)C(C)(CCCCC(=N)N)[C@@H]32)c1` (some centres undefined), the APTT entry in the assay listed under Homo sapiens is “No effect”. At Prothrombin [5], the IC50 was found to be 1800 nM.
In the case of `N=C(N)CCCCC1C(=O)O[C@H]2Cc3cc(-c4cccc(-c5ccccc5)c4)ccc3[C@H]12` (some centres undefined), the APTT entry in the assay listed under Homo sapiens was “No effect”. Moreover, the K obs / 1 on Prothrombin [4] turned out to be 160000 M⁻¹ s⁻¹.
In the case of `N=C(N)CCCCC1C(=O)O[C@H]2Cc3cc(-c4ccc(O)cc4)ccc3[C@H]12` (some centres undefined), the APTT in assay [1] turned out to be 27 µM. At Prothrombin [4], this compound displayed a K obs / 1 of 33000 M⁻¹ s⁻¹.
At Prothrombin [5], `N=C(N)CCC[C@H]1C(=O)O[C@H]2Cc3ccccc3[C@@H]21` had an IC50 of 600 nM.
As for `N=C(N)CCCCC1C(=O)O[C@H]2Cc3cc(-c4ccccc4)ccc3[C@H]12` (some centres undefined), in assay [1], the APTT turned out to be 50 µM. Moreover, the K obs / 1 in assay [2] turned out to be 20000 M⁻¹ s⁻¹; at Prothrombin [4], 48000 M⁻¹ s⁻¹. Also, the Selectivity in assay [3] worked out at 2.4.
As to `NC(N)=NCCC[C@H](NC(=O)[C@H]1CCCN1C(=O)[C@H](N)Cc1ccccc1)C(=O)CCl`, at Prothrombin [4], the K obs / 1 turned out to be 1.6e+07 M⁻¹ s⁻¹.
In the case of `NC(N)=NCCC[C@H](NC(=O)[C@@H]1CCCN1C(=O)[C@H](N)Cc1ccccc1)C(=O)CCl`, in assay [1], the APTT amounted to 1.8 µM.
As to `COc1cccc(-c2ccc3c(c2)C[C@@H]2OC(=O)C(CCCCC(=N)N)[C@@H]32)c1` (some centres undefined), the APTT in assay [1] was 25 µM. Besides, the K obs / 1 worked out at 36000 M⁻¹ s⁻¹ in assay [2] and 96000 M⁻¹ s⁻¹ at Prothrombin [4]. Also, the Selectivity in assay [3] came out at 2.7.
With `CCN(CC)C(=O)c1cccc(-c2ccc3c(c2)[C@@H]2C(CCCCC(=N)N)C(=O)O[C@H]2C3)c1` (some centres undefined), the APTT in assay [1] stood at 40 µM. The K obs / 1 in assay [2] is 200000 M⁻¹ s⁻¹; on Prothrombin [4], 1.1e+07 M⁻¹ s⁻¹. In addition, in assay [3], the Selectivity amounted to 55.
In the same order, the values of `CCN(CC)C(=O)c1cccc(-c2ccc3c(c2)C[C@@H]2OC(=O)C(CCCCC(=N)N)[C@@H]32)c1` (some centres undefined) are 4 µM, 220000 M⁻¹ s⁻¹, 420000 M⁻¹ s⁻¹ and 1.9.
